Common to all, as to type: functional, cell-based
One assay has as its system A549. Kind of assay: Anticancer activity against human A549 cells after 48 hrs by MTT assay. Particulars: A549, 48 h. The procedure, abridged:
(§1)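 MTT assay. Cells seeded at 1 × 10⁴/well in DMEM with 10% FBS and held 24 h at 37 °C in CO₂. Compounds were diluted in culture medium and added alongside vehicle controls, then incubated 48 h. MTT (5 mg/ml stock) was added for 4 h. Supernatant was removed, formazan dissolved in DMSO, and absorbance read at 540 nm.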

The next assay concerns A-375. Kind of assay: Anticancer activity against human A375 cells after 48 hrs by MTT assay. The settings on record: A-375, 48 h. In a few lines: as §1
In another assay the test system is MCF7. Kind of assay: Anticancer activity against human MCF7 cells after 48 hrs by MTT assay. The settings on record: MCF7, 48 h. In a few lines:
as §1

A further assay relates to HT-29. Kind of assay: Anticancer activity against human HT-29 cells after 48 hrs by MTT assay. The settings on record: HT-29, 48 h. In a few lines:
as §1

In the next assay the test system is ACHN. In words: Anticancer activity against human ACHN cells after 48 hrs by MTT assay. The procedure, abridged:
as §1

For the molecule `O=C(O)/C=C/c1ccccc1` [CINNAMIC ACID], the IC50 in the assay with A549 was 87 µM; in the assay with A-375, 64 µM; in the assay on MCF7, 108 µM; in the assay with HT-29, 114 µM; in the assay on ACHN it was 91 µM.
`COc1cc([C@@H]2c3cc4c(cc3[C@@H](NC(=O)/C=C/c3ccc(F)cc3)[C@H]3COC(=O)[C@H]23)OCO4)cc(OC)c1OC`: the IC50 in the assay with A549 was determined as 6.8 µM; in the assay with A-375, 9.5 µM; in the assay on MCF7 it was 14.6 µM; with HT-29 it was 7.1 µM; in the assay with ACHN, 18.6 µM.
Consider `COc1cc([C@@H]2c3cc4c(cc3[C@H](O)[C@H]3COC(=O)[C@H]23)OCO4)cc(OC)c1OC` [PODOFILOX], for which the IC50 stood at 3.75 µM with A549; 2.62 µM in the assay with A-375; 1.18 µM with MCF7; 0.78 µM with HT-29; 2.12 µM with ACHN.
For `COc1ccc(/C=C/C(=O)c2cc(OC)c(OC)c(OC)c2)cc1OCCCCCC(=O)N[C@@H]1c2cc3c(cc2[C@@H](c2cc(OC)c(OC)c(OC)c2)[C@H]2C(=O)OC[C@@H]21)OCO3` the same measures were 16.7 µM, 10.3 µM, 12.6 µM, 6.47 µM and 13.4 µM.
For `COc1ccc(C(=O)/C=C/c2ccc(OCC(=O)N[C@@H]3c4cc5c(cc4[C@@H](c4cc(OC)c(OC)c(OC)c4)[C@H]4C(=O)OC[C@@H]43)OCO5)c(OC)c2)cc1` the same measures were 8.3 µM, 9.3 µM, 16.2 µM, 16.9 µM and 16.1 µM.
Take `COc1cc(C(=O)/C=C/c2cccc(OCC(=O)N[C@@H]3c4cc5c(cc4[C@@H](c4cc(OC)c(OC)c(OC)c4)[C@H]4C(=O)OC[C@@H]43)OCO5)c2)cc(OC)c1OC`: the IC50 was 16.8 µM with A549; 18.2 µM in the assay with A-375; 24.4 µM in the assay with MCF7; 15.6 µM with HT-29; 9.1 µM in the assay on ACHN.
Regarding `COc1cccc(C(=O)/C=C/c2ccc(OCCCCCC(=O)N[C@@H]3c4cc5c(cc4[C@@H](c4cc(OC)c(OC)c(OC)c4)[C@H]4C(=O)OC[C@@H]43)OCO5)c(OC)c2)c1`, the IC50 with A549 turned out to be 14.4 µM; with A-375 it was 20.1 µM; with MCF7 it was 17.5 µM; with HT-29, 11.9 µM; with ACHN, 13.7 µM.
For the molecule `COc1ccc(C(=O)/C=C/c2ccc(OCCCCCC(=O)N[C@@H]3c4cc5c(cc4[C@@H](c4cc(OC)c(OC)c(OC)c4)[C@H]4C(=O)OC[C@@H]43)OCO5)c(OC)c2)cc1`, the IC50 came out at 19 µM in the assay on A549; 13 µM with A-375; 12 µM with MCF7; 16 µM in the assay on HT-29; 10 µM in the assay with ACHN.
`COc1cc(/C=C/C(=O)c2cccc([N+](=O)[O-])c2)ccc1OCC(=O)N[C@@H]1c2cc3c(cc2[C@@H](c2cc(OC)c(OC)c(OC)c2)[C@H]2C(=O)OC[C@@H]21)OCO3`: the IC50 with A549 is 9 µM; in the assay with A-375 it was 5.3 µM; with MCF7 it was 6.7 µM; with HT-29 it was 8.41 µM; in the assay with ACHN, 13.2 µM.
`COc1cc(/C=C/C(=O)N[C@@H]2c3cc4c(cc3[C@@H](c3cc(OC)c(OC)c(OC)c3)[C@H]3C(=O)OC[C@@H]32)OCO4)cc(OC)c1OC`: the IC50 in the assay with A549 worked out at 7.9 µM; in the assay with A-375, 14 µM; in the assay with MCF7, 17.7 µM; with HT-29 it was 8.34 µM; in the assay on ACHN, 13.1 µM.
For `COc1ccc(/C=C/C(=O)c2cc(OC)c(OC)c(OC)c2)cc1OCC(=O)N[C@@H]1c2cc3c(cc2[C@@H](c2cc(OC)c(OC)c(OC)c2)[C@H]2C(=O)OC[C@@H]21)OCO3`, the IC50 was found to be 11.7 µM in the assay with A549; 11.5 µM with A-375; 15.4 µM in the assay on MCF7; 5.98 µM in the assay with HT-29; 11.1 µM in the assay with ACHN.
`COc1cc(/C=C/C(=O)c2cccc([N+](=O)[O-])c2)ccc1OCCCCCC(=O)N[C@@H]1c2cc3c(cc2[C@@H](c2cc(OC)c(OC)c(OC)c2)[C@H]2C(=O)OC[C@@H]21)OCO3`: the IC50 in the assay on A549 came out at 10.7 µM; in the assay with A-375, 10.8 µM; in the assay on MCF7, 18.1 µM; with HT-29 it was 8.75 µM; with ACHN it was 11.9 µM.
Regarding `COc1cc(/C=C/C(=O)c2c(C)nc3ccccc3c2-c2ccccc2)ccc1OCC(=O)N[C@@H]1c2cc3c(cc2[C@@H](c2cc(OC)c(OC)c(OC)c2)[C@H]2C(=O)OC[C@@H]21)OCO3`, the IC50 was 13.4 µM in the assay on A549; 7.7 µM in the assay with A-375; 11.2 µM in the assay on MCF7; 7.75 µM with HT-29; 15.7 µM in the assay with ACHN.
`COc1cc([C@@H]2c3cc4c(cc3[C@@H](NC(=O)/C=C/c3ccc(Cl)cc3)[C@H]3COC(=O)[C@H]23)OCO4)cc(OC)c1OC`: the IC50 with A549 came to 8.8 µM; in the assay with A-375, 5.7 µM; in the assay on MCF7, 13.7 µM; in the assay on HT-29, 11.4 µM; in the assay on ACHN, 7.54 µM.
`COc1cc(C(=O)/C=C/c2cccc(OCCCCCC(=O)N[C@@H]3c4cc5c(cc4[C@@H](c4cc(OC)c(OC)c(OC)c4)[C@H]4C(=O)OC[C@@H]43)OCO5)c2)cc(OC)c1OC`: the IC50 in the assay with A549 stood at 14.7 µM; in the assay on A-375 it was 11.5 µM; with MCF7, 8.3 µM; in the assay with HT-29, 21.1 µM; in the assay with ACHN, 20.8 µM.
With `COc1cc(/C=C/C(=O)c2cc(OC)c(OC)c(OC)c2)ccc1OCC(=O)N[C@@H]1c2cc3c(cc2[C@@H](c2cc(OC)c(OC)c(OC)c2)[C@H]2C(=O)OC[C@@H]21)OCO3`, the IC50 in the assay with A549 was determined as 10.7 µM; in the assay with A-375, 7.8 µM; with MCF7 it was 14.9 µM; with HT-29, 9.54 µM; in the assay with ACHN, 8.51 µM.
Regarding `COc1cc(/C=C/C(=O)c2c(C)nc3ccccc3c2C)ccc1OCCCCCC(=O)N[C@@H]1c2cc3c(cc2[C@@H](c2cc(OC)c(OC)c(OC)c2)[C@H]2C(=O)OC[C@@H]21)OCO3`, the IC50 in the assay on A549 was 10.6 µM; in the assay with A-375, 10.3 µM; in the assay on MCF7 it was 8.6 µM; with HT-29, 11.8 µM; in the assay on ACHN, 10.7 µM.
Take `COc1cccc(C(=O)/C=C/c2ccc(OCC(=O)N[C@@H]3c4cc5c(cc4[C@@H](c4cc(OC)c(OC)c(OC)c4)[C@H]4C(=O)OC[C@@H]43)OCO5)c(OC)c2)c1`: the IC50 in the assay with A549 is 9.1 µM; in the assay with A-375 it was 13.8 µM; in the assay on MCF7, 21.8 µM; in the assay on HT-29 it was 8.1 µM; with ACHN, 13.8 µM.
Turning to `COc1ccc(/C=C/C(=O)N[C@@H]2c3cc4c(cc3[C@@H](c3cc(OC)c(OC)c(OC)c3)[C@H]3C(=O)OC[C@@H]32)OCO4)cc1`, the half-inhibitory concentration (IC50) in the assay on A549 was determined as 7.7 µM; in the assay with A-375, 19.1 µM; with MCF7, 15.7 µM; in the assay on HT-29 it was 17.6 µM; with ACHN, 17.8 µM.
For `COc1cc(/C=C/C(=O)c2ccc(F)cc2)ccc1OCCCCCC(=O)N[C@@H]1c2cc3c(cc2[C@@H](c2cc(OC)c(OC)c(OC)c2)[C@H]2C(=O)OC[C@@H]21)OCO3` the same measures were 5.9 µM, 11.4 µM, 15.8 µM, 11.7 µM and 9.3 µM.
In the case of `COc1cc(/C=C/C(=O)c2c(C)nc3ccccc3c2C)ccc1OCC(=O)N[C@@H]1c2cc3c(cc2[C@@H](c2cc(OC)c(OC)c(OC)c2)[C@H]2C(=O)OC[C@@H]21)OCO3`, the 50% inhibitory concentration (IC50) in the assay with A549 came out at 15.4 µM; in the assay with A-375, 14.5 µM; with MCF7, 13.8 µM; with HT-29, 12.3 µM; in the assay on ACHN it was 10.8 µM.
With `COc1cc([C@@H]2c3cc4c(cc3[C@@H](NC(=O)/C=C/c3ccc([N+](=O)[O-])cc3)[C@H]3COC(=O)[C@H]23)OCO4)cc(OC)c1OC`, the half-maximal inhibitory concentration (IC50) is 8.2 µM with A549; 14.5 µM with A-375; 10.1 µM in the assay on MCF7; 18.1 µM in the assay with HT-29; 12.8 µM in the assay with ACHN.
On to `COc1cc(/C=C/C(=O)c2c(C)nc3ccccc3c2-c2ccccc2)ccc1OCCCCCC(=O)N[C@@H]1c2cc3c(cc2[C@@H](c2cc(OC)c(OC)c(OC)c2)[C@H]2C(=O)OC[C@@H]21)OCO3`, for which the IC50 in the assay with A549 turned out to be 7.7 µM; with A-375, 6.8 µM; in the assay on MCF7, 2.2 µM; in the assay on HT-29, 8.9 µM; with ACHN, 9.46 µM.
For `COc1cccc2c1C(=O)c1c(O)c3c(c(O)c1C2=O)C[C@@](O)(C(=O)CO)C[C@@H]3O[C@H]1C[C@H](N)[C@H](O)[C@H](C)O1` [DOXORUBICIN], the IC50 in the assay on A549 worked out at 2.18 µM; in the assay on A-375, 5.51 µM; in the assay with MCF7, 2.02 µM; in the assay with HT-29 it was 1.06 µM; with ACHN, 0.79 µM.
In the case of `COc1cc([C@@H]2c3cc4c(cc3[C@@H](NC(=O)/C=C/c3ccc(Br)cc3)[C@H]3COC(=O)[C@H]23)OCO4)cc(OC)c1OC`, the IC50 with A549 is 9.5 µM; in the assay with A-375, 17.8 µM; in the assay with MCF7, 11.2 µM; with HT-29, 19.2 µM; with ACHN, 14.3 µM.
Take `COc1cc(C(=O)/C=C/c2ccc(OCCCCCC(=O)N[C@@H]3c4cc5c(cc4[C@@H](c4cc(OC)c(OC)c(OC)c4)[C@H]4C(=O)OC[C@@H]43)OCO5)cc2)cc(OC)c1OC`: the IC50 in the assay with A549 came out at 21.5 µM; in the assay with A-375, 18.4 µM; with MCF7, 24.8 µM; in the assay on HT-29, 15.3 µM; in the assay on ACHN it was 16.5 µM.
Consider `O=C(O)/C=C/c1ccc(C(F)(F)F)cc1`, for which the IC50 in the assay on A549 worked out at 56 µM; with A-375 it was 91 µM; with MCF7, 142 µM; in the assay on HT-29 it was 75 µM; in the assay with ACHN, 128 µM.
